# Data reported in ChEMBL document CHEMBL1122744, “2-Chloroethyl (methylsulfonyl)methanesulfonate and related (methylsulfonyl)methanesulfonates. Antineoplastic activity in vivo” (J Med Chem, 1984).
# Several values for one entry are separate records, joined by “and”; a condition that tells them apart may be missing. Equal values may be shown once.
# What was measured:
# Mus musculus [1] = test: Change in weight by day 5, obtained by subtracting treated groups of animals minus control groups of animals at dose 6 mg/kg in exp2; type: functional
# How it was run: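 Mice were inoculated ip with 10^6 P388 leukemia cells on day 0 and weighed 19–22 g that day. Compound was given ip once daily on days 1–5, within about 5 min of preparing the solution or suspension, to groups of six (occasionally five). Thirty inoculated untreated mice served as controls. The value is the average weight change of treated mice minus that of controls on day 5.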
# Mus musculus [2] = test: Change in weight by day 5, obtained by subtracting treated groups of animals minus control groups of animals at dose 12 mg/kg in exp2; type: functional
# How it was run: (§1)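 Mice were inoculated ip with 10^6 P388 leukemia cells on day 0, when treated and control mice weighed 19–22 g. Treatment was given ip once daily on days 1–5, within about 5 min of preparing the solution or suspension. Groups of six (occasionally five) were treated, with 30 untreated inoculated mice as controls. The day-5 weight change is the mean treated change minus the mean control change.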
# Mus musculus [3] = test: Change in weight by day 5, obtained by subtracting treated groups of animals minus control groups of animals at dose 25 mg/kg in exp1.; type: functional; how it was run: as §1
# Mus musculus [4] = test: Change in weight by day 5, obtained by subtracting treated groups of animals minus control groups of animals at dose 25 mg/kg in exp2; type: functional; how it was run: as §1
# Mus musculus [5] = test: Change in weight by day 5, obtained by subtracting treated groups of animals minus control groups of animals at dose 50 mg/kg in exp2; type: functional; how it was run: as §1
# Mus musculus [6] = test: Median survival time of the treated control groups, in which there are no 30-day survivors at dose 12 mg/kg in exp2; type: functional; settings: 12 mg/kg
# Mus musculus [7] = test: Mortality by day 5 expressed as number of mice died to the total treated at dose 6 mg/kg in exp2; 0/6; type: ADME, organism-based; parameters: dose 6 mg/kg; settings: in vivo
# Mus musculus [8] = test: Mortality by day 5 expressed as number of mice died to the total treated at dose 200 mg/kg in exp1; 5/6; type: ADME, organism-based; parameters: dose 200 mg/kg; settings: in vivo
# Mus musculus [9] = test: Mortality by day 5 expressed as number of mice died to the total treated at dose 25 mg/kg in exp1; 2/6; type: ADME, organism-based; parameters: dose 25 mg/kg; settings: in vivo
# Mus musculus [10] = test: Mortality by day 5 expressed as number of mice died to the total treated at dose 25 mg/kg in exp2; 0/6; type: ADME, organism-based; parameters: dose 25 mg/kg; settings: in vivo
# Mus musculus [11] = test: Mortality by day 5 expressed as number of mice died to the total treated at dose 50 mg/kg in exp1; 6/6; type: ADME, organism-based; parameters: dose 50 mg/kg; settings: in vivo
# Mus musculus [12] = test: Median survival time of the treated control groups, in which there are no 30-day survivors at dose 25 mg/kg in exp1*-based on the four of six that survived bryond 5th day; type: functional
# Mus musculus [13] = test: Median survival time of the treated control groups, in which there are no 30-day survivors at dose 25 mg/kg in exp2; type: functional
# Mus musculus [14] = test: Median survival time of the untreated control groups, in which there are no 30-day survivors at dose 25 mg/kg in exp1; type: functional
# Mus musculus [15] = test: Median survival time of the untreated control groups, in which there are no 30-day survivors at dose 50 mg/kg in exp1; type: functional
# Mus musculus [16] = test: Median survival time of the untreated control groups, in which there are no 30-day survivors at dose 100 mg/kg in exp1; type: functional
# Mus musculus [17] = test: Median survival time of the untreated control groups, in which there are no 30-day survivors at dose 12 mg/kg in exp2; type: functional
# [18] = Ratio of number of 60-day survivors to the total treated mice at dose 25 mg/kg in exp1; 0/6; type: functional
# [19] = Ratio of number of 60-day survivors to the total treated mice at dose 25 mg/kg in exp2; 1/6; type: functional
# [20] = Ratio of number of 60-day survivors to the total treated mice at dose 25 mg/kg in exp2; 2/6; type: functional
# [21] = Ratio of median survival times for non-survivors at dose 50 mg/kg in exp1; t= toxic; type: ADME, organism-based; parameters: dose 50 mg/kg; settings: in vivo
# [22] = Ratio of number of 30-day survivors to the total treated mice at dose 25 mg/kg in exp1; 2/6; type: functional
# [23] = Ratio of number of 30-day survivors to the total treated mice at dose 25 mg/kg in exp2; 3/6; type: functional
# Mus musculus [24] = test: Median survival time of the untreated control groups, in which there are no 30-day survivors at dose 25 mg/kg in exp2; type: functional
# [25] = Ratio of median survival times for non-survivors at dose 100 mg/kg in exp1; t=toxic; type: ADME, organism-based; parameters: dose 100 mg/kg; settings: in vivo
# How it was run: (§2)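 Mice were inoculated ip with 10^6 P388 leukemia cells on day 0. Groups of six (occasionally five) were dosed ip qd on days 1–5 with fresh suspensions; 30 mice served as untreated controls. Deaths were recorded daily up to day 60. T/C% compares the median survival of treated non-survivors (<60 days) with the control median. Medians used grouped data when there were no 30-day survivors, otherwise ungrouped data. t = toxic.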
# [26] = Ratio of median survival times for non-survivors at dose 12 mg/kg in exp2; type: functional; settings: 12 mg/kg; how it was run: as §2
# [27] = Ratio of median survival times for non-survivors at dose 25 mg/kg in exp1*-based on the four of six that survived bryond 5th day; type: functional
# [28] = Ratio of median survival times for non-survivors at dose 25 mg/kg in exp2; type: functional; how it was run: as §2
# Mus musculus [29] = test: Mortality by day 5 expressed as number of mice died to the total treated at dose 100 mg/kg in exp1; 6/6; type: ADME, organism-based; parameters: dose 100 mg/kg; settings: in vivo
# Mus musculus [30] = test: Change in weight by day 5, obtained by subtracting treated groups of animals minus control groups of animals at dose 100 mg/kg in exp1.; type: functional; how it was run: as §1
# Mus musculus [31] = test: Change in weight by day 5, obtained by subtracting treated groups of animals minus control groups of animals at dose 50 mg/kg in exp1.; type: functional; how it was run: as §1
# Mus musculus [32] = test: Mortality by day 5 expressed as number of mice died to the total treated at dose 100 mg/kg in exp1; 0/6; type: ADME, organism-based; parameters: dose 100 mg/kg; settings: in vivo
# Mus musculus [33] = test: Median survival time of the treated control groups, in which there are no 30-day survivors at dose 100 mg/kg in exp1; type: functional
# Mus musculus [34] = test: Mortality by day 5 expressed as number of mice died to the total treated at dose 50 mg/kg in exp1; 0/6; type: ADME, organism-based; parameters: dose 50 mg/kg; settings: in vivo
# Mus musculus [35] = test: Median survival time of the treated control groups, in which there are no 30-day survivors at dose 50 mg/kg in exp1; type: functional
# Mus musculus [36] = test: Median survival time of the untreated control groups, in which there are no 30-day survivors at dose 200 mg/kg in exp1; type: functional
# [37] = Ratio of median survival times for non-survivors at dose 200 mg/kg in exp1; t= toxic; type: ADME, organism-based; parameters: dose 200 mg/kg; settings: in vivo; how it was run: as §2
# [38] = Ratio of median survival times for non-survivors at dose 100 mg/kg in exp1; type: functional; parameters: unit: %; how it was run: as §2
# [39] = Ratio of median survival times for non-survivors at dose 50 mg/kg in exp1; type: functional; parameters: unit: %; how it was run: as §2
smiles,measurement,setting,value
CS(=O)(=O)CS(=O)(=O)OCCF,Change in weight,Mus musculus [1],-1.8
same,Change in weight,Mus musculus [2],-3.7
same,Change in weight,Mus musculus [3],-4.3
same,Change in weight,Mus musculus [4],-5.6
same,Change in weight,Mus musculus [5],-4.8
same,Median survival time,Mus musculus [6],19.8 and 15
same,Mortality,Mus musculus [7],0
same,Mortality,Mus musculus [8],5
same,Mortality,Mus musculus [9],2
same,Mortality,Mus musculus [10],0
same,Mortality,Mus musculus [11],6
same,Median survival time,Mus musculus [12],31
same,Median survival time,Mus musculus [13],30
same,Median survival time,Mus musculus [14],11.2
same,Median survival time,Mus musculus [15],11.2
same,Median survival time,Mus musculus [16],11.2
same,Median survival time,Mus musculus [17],10.5
same,Ratio,[18],0
same,Ratio,[19],1
same,Ratio,[20],2
same,Ratio,[21],Toxic
same,Ratio,[22],2
same,Ratio,[23],3
same,Median survival time,Mus musculus [24],10.5
same,Ratio,[25],Toxic
same,Ratio,[26],188 and 142
same,Ratio,[27],277
same,Ratio,[28],286
same,Mortality,Mus musculus [29],6
O=S(=O)(CCl)OCCBr,Change in weight,Mus musculus [30],-1.5
same,Change in weight,Mus musculus [31],-0.5
same,Mortality,Mus musculus [32],0
same,Median survival time,Mus musculus [33],12.7
same,Mortality,Mus musculus [8],5
same,Mortality,Mus musculus [34],0
same,Median survival time,Mus musculus [35],12.3
same,Median survival time,Mus musculus [15],11.1
same,Median survival time,Mus musculus [16],11.1
same,Median survival time,Mus musculus [36],11.1
same,Ratio,[37],Toxic
same,Ratio,[38],114
same,Ratio,[39],110
